Results collected from several papers.
Lines come from different studies, so protocols differ.
Matrix: plasma

SMILES | system | setting | Cmax
Br.Cc1ccc(Sc2ccccc2N2CCNCC2)c(C)c1 | human | oral, 10 mg, multiple doses, steady state, healthy volunteers | 18 ng/mL
CNC(=O)c1cc(Oc2ccc(NC(=O)Nc3cc(C(C)(C)C)nn3-c3ccc4ncccc4c3)c(F)c2)ccn1 | human | oral, 100 mg, multiple doses, twice daily | 114 ng/mL
CC(C)n1cc(C#N)c2cc(-n3cc(C(=O)O)cn3)ccc21 | human | oral, 50 mg, single dose, fasted, healthy volunteers | 1440 ng/mL
C/C(=C\c1csc(C)n1)[C@@H]1C[C@@H]2O[C@]2(C)CCC[C@H](C)[C@H](O)[C@@H](C)C(=O)C(C)(C)[C@@H](O)CC(=O)N1 | human | intravenous, 15 mg/m², patients | 89.6 ng/mL
CNCC[C@H](Oc1cccc2ccccc12)c1cccs1 | female human | oral, 60 mg, multiple doses, once daily | 54 ng/mL
O=C(NO)c1ccc(CN(c2cnccn2)c2cnccn2)cc1 | human | oral, 800 mg, multiple doses, twice daily, patients | 1270 ng/mL
C[C@@H](Oc1ccc(S(C)(=O)=O)cc1C(=O)N1C[C@@H]2C[C@]2(c2cc(C(F)(F)F)on2)C1)C(F)(F)F | human | oral, 25 mg, fed, tablet | 312 nM
CC(C)(C(=O)N1CCOc2c(C#N)cncc2C1)C(F)F | human | oral, 20 mg, multiple doses, once daily | 250 ng/mL
CO[C@H]1CC[C@H](N2C(=O)CNc3ncc(-c4ccc(C(C)(C)O)nc4)nc32)CC1 | human | oral, 45 mg, multiple doses, patients | 417 ng/mL
COc1ccc([C@@H]2CN(C(=O)[C@@H](O)CO)C[C@@]2(C)[C@@H](C)O)cc1OC1CN(c2ccc(C)cn2)C1 | human | oral, 40 mg, single dose, healthy volunteers | 799 ng/mL
CC(C)(O)c1ccccc1-c1ccc2[nH]c(/C=C/c3ccc(C(F)(F)F)cc3)nc2c1 | male human | oral, 5 mg, single dose, fasted, healthy volunteers | 29.6 ng/mL
O=C(O)C[C@H](O)C[C@H](O)/C=C/c1c(C2CC2)nc2ccccc2c1-c1ccc(F)cc1 | human | oral, 2 mg, single dose, fed, healthy volunteers, tablet | 46.5 ng/mL
NS(=O)(=O)NCCNc1nonc1C(=NO)Nc1ccc(F)c(Br)c1 | human | oral, 600 mg, multiple doses, twice daily, steady state, patients | 4820 nM
CS(=O)(=O)CCNCc1ccc(-c2ccc3ncnc(Nc4ccc(OCc5cccc(F)c5)c(Cl)c4)c3c2)o1 | human | oral, 900 mg, multiple doses, twice daily, steady state, patients | 3570 ng/mL
CCCOc1ccc([C@H]2CNC(=O)N2c2ccc3[nH]cnc3c2)cc1 | human | oral, 200 mg, single dose, fed, healthy volunteers | 565 ng/mL
Cn1cc(-c2ccc(S(=O)(=O)[C@@H]3C[C@@H](C(=O)NC4(C#N)CC4)N(C(=O)C4(C(F)(F)F)CC4)C3)c(C(F)(F)F)c2)cn1 | human | oral, 3 mg, single dose, fasted, healthy volunteers | 20.8 ng/mL
Cc1ccc(C(=O)N(CCCN)[C@@H](c2oc3cc(Cl)ccc3c(=O)c2Cc2ccccc2)C(C)C)cc1 | human | intravenous, 5 mg/m², single dose, patients, infusion | 607 ng/mL

SMILES | system | setting | Cmax
O=C(/C=C/c1cccc(S(=O)(=O)Nc2ccccc2)c1)NO | human | intravenous, 1900 mg/m², patients | 106000 ng/mL
CC[C@H](C)C(=O)O[C@H]1C[C@H](O)C=C2C=C[C@H](C)[C@H](CC[C@@H](O)C[C@@H](O)CC(=O)O)[C@H]21 | human | oral, 20 mg | 11.4 ng/mL
Cn1c(=O)oc2ccc(-c3ccc(C[C@@H](C#N)NC(=O)[C@@H]4CNCCCO4)cc3)cc21 | male human | oral, 15 mg, single dose, healthy volunteers | 202 nM
CCOc1cc([C@@H](CS(C)(=O)=O)N2C(=O)c3cccc(NC(C)=O)c3C2=O)ccc1OC | human | oral, 30 mg, single dose, healthy volunteers | 278 ng/mL
COCCOc1cnc2ccn([C@H](C)c3nnc4c(F)cc(-c5cnn(C)c5)cn34)c(=O)c2c1 | human | oral, 200 mg, multiple doses, once daily, patients | 3760 ng/mL
O=C(Nc1c(Cl)cncc1Cl)c1ccc(OC(F)F)c(OCC2CC2)c1 | human | oral, 0.25 mg, single dose, fasted | 6.4 ng/mL
CCn1c(=O)c(-c2cc(NC(=O)Nc3ccccc3)c(F)cc2Br)cc2cnc(NC)cc21 | human | oral, 250 mg, single dose, patients | 1070 ng/mL
FC(F)(F)c1ccc(CNc2ccc(Cc3c[nH]c4ncc(Cl)cc34)cn2)cn1 | human | oral, 600 mg, multiple doses, patients | 3660 ng/mL
N#CN1C[C@H](n2nc(-c3ccc(Oc4ccc(Cl)cn4)cc3)c(C(N)=O)c2N)CCC12CC2 | human | oral, 600 mg, single dose, fed | 1060 ng/mL
CCc1nc2c(C)cc(N3CCN(CC(=O)N4CC(O)C4)CC3)cn2c1N(C)c1nc(-c2ccc(F)cc2)c(C#N)s1 | human | oral, 1000 mg, fed, healthy volunteers | 13200 ng/mL
COc1cc(C(=O)NC2CCN(C)CC2)c(F)cc1Nc1ncc(C(F)(F)F)c(Oc2cccc3c2C(=O)N(C)C3)n1 | human | oral, 10 mg, multiple doses, once daily, steady state, patients | 59.2 nM
C[C@@]1(c2cc(NC(=O)c3ccc(C#N)cn3)ccc2F)C=CSC(N)=N1 | human | oral, 1 mg, single dose | 5.62 ng/mL
CO[C@@H]1[C@H](OC(=O)N2CC(CCN3CCOCC3)C2)CC[C@]2(CO2)[C@H]1[C@@]1(C)O[C@@H]1CC=C(C)C | human | subcutaneous, 1.2 mg, single dose, healthy volunteers | 7.04 ng/mL
CCCCC1=NC2(CCCC2)C(=O)N1Cc1ccc(-c2ccccc2S(=O)(=O)Nc2noc(C)c2C)c(COCC)c1 | human | oral, 800 mg, single dose, fed, healthy volunteers | 16200 ng/mL
CC(C)(Sc1ccncc1-c1ccc(C#N)c2ccccc12)C(=O)O | male human | oral, 20 mg, single dose, fasted, healthy volunteers | 384 ng/mL
COc1cc2c(cc1OC)CN(CCc1ccc(NC(=O)c3cc(OC)c(OC)cc3NC(=O)c3cnc4ccccc4c3)cc1)CC2 | human | intravenous, 2 mg/kg, patients | 2500 nM
